One may read the MIC as the lowest concentration found to suppress growth.

The subject of the assay is Plasmodium falciparum. Put plainly: Antimalarial activity against chloroquine-sensitive Plasmodium falciparum NF54 after 36-40 hrs. The format is functional. An outline of the steps:
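Rieckmann microassay: NF-54 kept in RPMI-1640 with 25 mM HEPES, 1% D-glucose, 0.23% sodium bicarbonate, 10% heat-inactivated human serum. Ring stage obtained by 5% D-sorbitol synchronization; ~1% parasitemia, 3% haematocrit. Compound 0.25–50 µg/ml, duplicate wells, 37 °C in candle jar. Giemsa smears scored microscopically; MIC taken as lowest concentration blocking full maturation to schizonts.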

Values after ≈ are worked out from the molar mass of the structure shown.

For `COC(=O)[C@H]1Cc2c([nH]c3ccccc23)[C@H](c2ccc(C(C)C)cc2)N1CCCNc1ccnc2cc(Cl)ccc12`, the minimal inhibitory concentration (MIC) was 0.22 µM (≈ 0.125 µg/mL).
For `COC(=O)[C@H]1Cc2c([nH]c3ccccc23)[C@H](c2ccc(SC)cc2)N1CCCNc1ccnc2cc(Cl)ccc12`, the lowest concentration to inhibit growth (MIC) was 17.5 µM (≈ 10 µg/mL).
For the compound `COC(=O)[C@@H]1Cc2c([nH]c3ccccc23)[C@H](c2ccc(C(C)C)cc2)N1CCCNc1ccnc2cc(Cl)ccc12`, the MIC amounted to 0.22 µM (≈ 0.125 µg/mL).
The value for `COC(=O)[C@@H]1Cc2c([nH]c3ccccc23)[C@@H](c2ccc(C(C)C)cc2)N1CCNc1ccnc2cc(Cl)ccc12` was 18.1 µM (≈ 10 µg/mL); that for `COC(=O)[C@@H]1Cc2c([nH]c3ccccc23)[C@H](c2ccc(C(C)C)cc2)N1CCNc1ccnc2cc(Cl)ccc12` was 18.1 µM (≈ 10 µg/mL); that for `COC(=O)[C@@H]1Cc2c([nH]c3ccccc23)[C@@H](c2ccc(C(C)C)cc2)N1CCCNc1ccnc2cc(Cl)ccc12` was 0.05 µM (≈ 0.0284 µg/mL).
Next, `COC(=O)[C@H]1Cc2c([nH]c3ccccc23)[C@H](c2ccc(Cl)cc2)N1CCCNc1ccnc2cc(Cl)ccc12`: 1.79 µM (≈ 1 µg/mL); `COC(=O)[C@@H]1Cc2c([nH]c3ccccc23)[C@@H](c2ccc(C)cc2)N1CCCNc1ccnc2cc(Cl)ccc12`: 0.06 µM (≈ 0.0323 µg/mL); `COC(=O)[C@H]1Cc2c([nH]c3ccccc23)[C@@H](c2ccc(C(C)C)cc2)N1CCCNc1ccnc2cc(Cl)ccc12`: 0.22 µM (≈ 0.125 µg/mL).
Consider `COC(=O)[C@@H]1Cc2c([nH]c3ccccc23)[C@H](c2ccc(OC)cc2)N1CCCNc1ccnc2cc(Cl)ccc12`, for which the minimum inhibitory concentration (MIC) stood at 3.61 µM (≈ 2 µg/mL).
Next, `CCc1ccc([C@@H]2c3[nH]c4ccccc4c3C[C@H](C(=O)OC)N2CCCNc2ccnc3cc(Cl)ccc23)cc1`: 0.11 µM (≈ 0.0608 µg/mL); `COC(=O)[C@H]1Cc2c([nH]c3ccccc23)[C@H](c2ccc(C)cc2)N1CCNc1ccnc2cc(Cl)ccc12`: 19.1 µM (≈ 10 µg/mL).
On to `COC(=O)[C@H]1Cc2c([nH]c3ccccc23)[C@@H](c2ccc(OC)cc2)N1CCCNc1ccnc2cc(Cl)ccc12`, for which the MIC came out at 3.61 µM (≈ 2 µg/mL). Against the preceding compound, the MIC is about 5.3-fold lower.
Next, `COC(=O)[C@H]1Cc2c([nH]c3ccccc23)[C@@H](c2ccc(C(C)C)cc2)N1CCNc1ccnc2cc(Cl)ccc12`: 18.1 µM (≈ 10 µg/mL); `COC(=O)[C@@H]1Cc2c([nH]c3ccccc23)[C@H](c2ccc(Cl)cc2)N1CCCNc1ccnc2cc(Cl)ccc12`: 3.58 µM (≈ 2 µg/mL).
Regarding `COC(=O)[C@@H]1Cc2c([nH]c3ccccc23)[C@H](c2cc(OC)c(OC)c(OC)c2)N1CCCNc1ccnc2cc(Cl)ccc12`, the lowest concentration to inhibit growth (MIC) was 16.3 µM (≈ 10 µg/mL).
Compound `COC(=O)[C@H]1Cc2c([nH]c3ccccc23)[C@H](c2cc(OC)c(OC)c(OC)c2)N1CCCNc1ccnc2cc(Cl)ccc12` showed a minimum inhibitory concentration (MIC) of 16.3 µM (≈ 10 µg/mL). This counts as double-digit micromolar.
In the case of `COC(=O)[C@@H]1Cc2c([nH]c3ccccc23)[C@@H](c2ccc(OC)cc2)N1CCCNc1ccnc2cc(Cl)ccc12`, the minimal inhibitory concentration (MIC) was 3.61 µM (≈ 2 µg/mL).
The compound `COC(=O)[C@H]1Cc2c([nH]c3ccccc23)[C@H](c2ccc(C)cc2)N1CCCNc1ccnc2cc(Cl)ccc12` registered a minimum inhibitory concentration (MIC) of 0.46 µM (≈ 0.248 µg/mL).
As for `COC(=O)[C@H]1Cc2c([nH]c3ccccc23)[C@H](c2ccc(OC)cc2)N1CCCNc1ccnc2cc(Cl)ccc12`, it took 18.1 µM (≈ 10 µg/mL) to inhibit growth (MIC).
`COC(=O)[C@H]1Cc2c([nH]c3ccccc23)[C@H](c2ccc(Br)cc2)N1CCCNc1ccnc2cc(Cl)ccc12` had an MIC of 16.6 µM (≈ 10 µg/mL). This MIC and that of the compound before are within 1.5-fold of each other.
Compound `COC(=O)[C@@H]1Cc2c([nH]c3ccccc23)[C@H](c2ccc(SC)cc2)N1CCCNc1ccnc2cc(Cl)ccc12` had an MIC of 17.5 µM (≈ 10 µg/mL).
Next, `COC(=O)[C@H]1Cc2c([nH]c3ccccc23)[C@H](c2ccc(C(C)C)cc2)N1CCNc1ccnc2cc(Cl)ccc12`: 18.1 µM (≈ 10 µg/mL); `CCN(CC)CCCC(C)Nc1ccnc2cc(Cl)ccc12` (centres undefined) [CHLOROQUINE]: 0.391 µM (≈ 0.125 µg/mL).

(Values after ChEMBL document CHEMBL1143077, “Synthesis of 2-[3-(7-Chloro-quinolin-4-ylamino)-alkyl]-1-(substituted phenyl)-2,3,4,9-tetrahydro-1H-beta-carbolines as a new class of antimalarial agents” (2008).)
